As usually defined, the inhibition is the relative decrease from the control value, in per cent.

Each structure is given as a SMILES string. Activity calls are given as the source filed them. No cut-off for these calls is given here.

The test system of experiment [1] is Escherichia coli. The experiment is described as follows: Antibacterial activity against Escherichia coli at 60 ug/mL. The experiment is classed as functional, organism-based.
Experiment [2] concerns Escherichia coli. Put plainly: Antibacterial activity against Escherichia coli RP437/pRSH103 assessed as reduction of colony forming unit at 40 ug/ml after 3 hrs. The experiment is classed as functional. In a few lines: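 Viable counts (CFU/mL) taken before and after 3 h exposure at 37 C. A parallel culture given the same amount of ethanol (0.2%) served as negative control.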

Experiment [3] has as its system Escherichia coli. The experiment is described as follows: Antibacterial activity against Escherichia coli RP437/pRSH103 at 5 to 10 ug/ml. The experiment is classed as functional, organism-based. In a few lines:
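Toxicity followed as growth curves. OD600 of E. coli cultures was monitored over time in LB medium with tetracycline, containing a range of furanone concentrations.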

In experiment [4] the test system is Escherichia coli. The experiment is described as follows: Inhibition of Escherichia coli biofilm formation at 60 ug/mL. The experiment is classed as functional. The gist of the method: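 DsRed-express-labeled E. coli biofilms were grown 24 h at 37 C on 316 L stainless steel coupons, with furanone added to the growth medium. Imaged by confocal microscopy. Biomass, surface coverage and mean thickness were calculated from the images and expressed relative to a no-furanone control. Four replicates.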

Take `COC1=CC(=O)OC1`: in the experiment on Escherichia coli [1], the result was inactive.

Consider `O=C1OC(=C(Br)Br)C=C1CBr`, for which the CFU in the experiment with Escherichia coli [2] turned out to be 390 mL⁻¹.

As for `CC1=CC(C)OC1=O` (centres undefined), the result in the experiment with Escherichia coli [1] was inactive.

In the case of `O=C1O/C(=C\Br)C(Br)=C1CBr`, in the experiment on Escherichia coli [3], the outcome was Active.

For the molecule `CC1=CC(=O)OC1=O`, the outcome in the experiment on Escherichia coli [1] was inactive.

As to `CC1=CC(=C(Br)Br)OC1=O`, the result in the experiment with Escherichia coli [1] was inactive. Further, testing at 60 µg/mL in the experiment with Escherichia coli [4] gave an inhibition of 63%.

With `CC1=C(Br)C(C(Br)Br)OC1=O` (centres undefined), the outcome in the experiment on Escherichia coli [1] was inactive. In the experiment with Escherichia coli [4], this molecule showed an inhibition at 60 µg/mL of 19%.

As to `CC1=C(Br)C(Br)(C(Br)Br)OC1=O` (centres undefined), in the experiment on Escherichia coli [1], the outcome was inactive.

With `CC1=C(Br)/C(=C/Br)OC1=O`, the outcome with Escherichia coli [1] was inactive. In the experiment with Escherichia coli [4], this molecule gave an inhibition at 60 µg/mL of 75%.

For the molecule `O=C1OC(=C(Br)Br)C=C1C(Br)Br`, the outcome in the experiment with Escherichia coli [1] was inactive. For the same molecule, the inhibition at 60 µg/mL in the experiment with Escherichia coli [4] was found to be 80%.

For the origin of these results see ChEMBL document CHEMBL1140834, “Identifying the important structural elements of brominated furanones for inhibiting biofilm formation by Escherichia coli” (2008).
